Data published in the EternaBench riboswitch data.

System: MS2 coat protein
Assay: apparent Kd, MS2 coat protein; higher = weaker binding; RNA-MaP array; FMN 200 µM where present
Summary of the method: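 Designs were transcribed by stalled E. coli RNA polymerase on Illumina sequencing-chip clusters. They were titrated with SNAP-549-labelled MS2 coat protein from 0.7 or 1.5 nM, doubling to 3 µM, without and then with constant ligand. Buffer: 100 mM Tris-HCl pH 7.5, 80 mM KCl, 4 mM MgCl2, BSA, DTT, yeast tRNA, Tween-20. Green signal was normalised to red-channel RNA signal and control-cluster median Fmax. Apparent Kd is the median of filtered per-cluster binding-curve fits.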

[1] = designed as: OFF switch for flavin mononucleotide, no ligand
[2] = ligand present: flavin mononucleotide, designed as: OFF switch for flavin mononucleotide
[3] = designed as: ON switch for flavin mononucleotide, no ligand
[4] = ligand present: flavin mononucleotide, designed as: ON switch for flavin mononucleotide

Row | Sequence | apparent Kd [1] [nM] | apparent Kd [2] [nM] | apparent Kd [3] [nM] | apparent Kd [4] [nM]
1 | GACUGGGCAGGAUAUACAUGAGGAUCACCCAUGUGUCUGCGUCAGGCACGUGUAGACGGUAGAAGGGCCUACAC | 11.6 | 13.6 |  | 
2 | CGUCCGUGGGUAGUGAUCGUACAUGAGGAUCACCCAUGUGAGAAGGAUAUGCAUGCACGUGGACAGCAGAAGGUCUCACAACAA | 238 | 101 |  | 
3 | GCGAUAAACGAGGAUAUCGUAUCGGAAACGAUACGAGAAGGUGUAACAUGAGGAUCACCCAUGUUCCUCAACGC | 38.4 | 38.4 |  | 
4 | CAGCUACCCAGUAUGGGUUUAUGUGCAGAAGGCCAGGUACAUGAGGAUCACCCAUGUAAAGAUAUGGAGGAUAUGUUAGUGAAU |  |  | 17.9 | 6.66
5 | UUCGUGCAGCUUUGCUGUACGCGUACAUGAGGAUCACCCAUGUAGGAUAUGGUAGGCUUUGUUUACUAGAAGGAUAGUGUGAUC | 140 | 45.8 |  | 
6 | UUUACUUACGAAGGAUAUGGUUACAUGAGGAUCACCCAUGUAUGUAUAAUGAUCUAGUAUUUUAACCAGAAGGUCGUGAUUAUU | 39.3 | 64.6 |  | 
7 | CGUGCGUAUGUGAGGAUAUGCUGGUCCUUGGAUCGGCAGAAGGCACAUGAGGAUCACCCAUGUGGUGUCGUCCA | 85.8 | 64.5 |  | 
8 | UAAACGUUCUAGAAGGUGCUUUUGUUAAACAAGCAAGGAUAUAGACAUGAGGAUCACCCAUGUCUUUAAGACAUCGACAUACUU | 7.91 | 8.63 |  | 
9 | UGGAUCAUCGGAGGAUAUCAUGUAUAUACAUGAGGAUCACCCAUGUCGUACGAGAGUACGGAGAUUGAGAAGGCCGAUGAUCCU |  |  | 38.8 | 14.9
10 | GGUGGACAUGAGGAUCACCCAUGUGAGGAUAUCGGCUGGCUAGCGGCUGACGGCUGCUCGAGAAGGCGCAUUGU | 65.8 | 84.9 |  | 
11 | UUUUAACAUGAGGAUCACCCAUGUGAGGAUAUCGAAAUUUAUAUUAAUAUUAAUAAAUCGAGAAGGCACAUUUU | 117 | 127 |  | 
12 | GCAAAGCCUGACAUGAGGAUCACCCAUGUUAGAUUGUUAUGUCAGGAUAUUGUCUAGACCCUAGACAAGAAGGGAUGCUUUGCA |  |  | 472 | 29.1
13 | AACUCGUCAGGAUAUGCGCACAGAUAAUACGCUACACAAUUGCAGAAGGGACAUGAGGAUCACCCAUGUAAAUA | 39 | 26.2 |  | 
14 | CUUUUGUGAGGAUAUUAGUAGUAAAUAAAUAAUAUUACUACUGAGAAGGCACAUGAGGAUCACCCAUGUUCCUC | 37 | 302 |  | 
15 | AGAAAACAUGAGGAUCACCCAUGUAGAAAUAUGGGAGGAUAUACAAAGACGAAAGUCGAGGUAGAAGGCCUAAAGA |  |  | 100 | 23.4
16 | UAGUAUAAGGGCAUUAAACAUGAGGAUCACCCAUGUACGUUAGAGGAUAUGCAUUACAGUUGAGAGUAGAAGGUUAGAGAAGGG | 44.4 | 45.3 |  | 
17 | ACUCGAUUUUUGGGUUUACUAUAUGAGGAUAUCAUACAUCUAUACAUGAGGAUCACCCAUGUUACUGAGAAGGCAUAUAUAAUA |  |  | 17.3 | 6.77
18 | AGCGAGGUAGGAUAUACAUGAGGAUCACCCAUGUGCUUGCAUGGCGUGGAACAUCGUAGUAGAAGGGCCGCGCC | 20.4 | 40.2 |  | 
19 | UGGUACAUGGGAGGAUAUGGGUUGAUAACAUGAGGAUCACCCAUGUUAAAUGCCGAAAGGCAAAACUAGAAGGCCCAUGUACCU |  |  | 257 | 24.5
20 | GUAUUUUAAGUAAGGAUAUACCUCUGGAAACAGAGGUAGAAGGUACAUGAGGAUCACCCAUGUUUCUCUUUUGG | 17 | 23.6 |  | 
21 | UCGCUGCGAGGAUAUACAUGAGGAUCACCCAUGUACGGGUCCGGGUCUUAGUUGAUUGGUAGAAGGCGCAGUGA | 106 | 212 |  | 
22 | AAACUGCCACAUGAGGAUCACCCAUGUAAAUAAAGUAUUUGGAGAAGGGCGAUAGCAAAGCUAUCGCAGGAUAUUCUCAGGCAG |  |  | 20.3 | 15.3
23 | GUGUACAGAGGAUAUACAUGAGCAUGGAAACAUGCAUCUUCACAUGAGGAUCACCCAUGUAGAAGGCUGUACAC | 227 | 75 |  | 
24 | AAGGACUGAAUAAAUAACUCAAAUACAUGAGGAUCACCCAUGUAGGAUAUCGUCAGGAAUACUGACGAGAAGGACAUACAGUCC | 14 | 20.2 |  | 

Row | Sequence | apparent Kd [1] [nM] | apparent Kd [2] [nM] | apparent Kd [3] [nM] | apparent Kd [4] [nM]
25 | UUCAGGGAUCAAGGAUAUCUAUACUCAUGCGGACAUGAGGAUCACCCAUGUUGAUUACCCAUGAGGGAGAAGGUGAACAUGAGG |  |  | 31.3 | 18.7
26 | UCGAGGUCAGGAUAUACAUGAGGAUCACCCAUGUUGAGAGAAGGUAGGAAAAGAGUAGGUAGAAGGGACGAGAG | 33.7 | 33.8 |  | 
27 | ACGACGAAAGUCGAACGAUGAUCGAGAAGGACAUGAGGAUCACCCAUGUUCCGUGUAACACGCAUGUAGGAUAUCGAUCAUCGA | 5.17 | 11.4 |  | 
28 | CUGAUGUGAGGAUAUCGGGCUACGGCCAGGCCGCUAGCAUUCGAGAAGGCACAUGAGGAUCACCCAUGUGAGAA | 25.4 | 39.8 |  | 
29 | GGAUAGGACAGAGGAUAUACGUGCUAGAGAUACUAGCAAAAUUCCCUCACAUGAGGAUCACCCAUGUAGAAGGCUGUCCUAUCG | 5.68 | 49.6 |  | 
30 | UUCUUUACCUAGGAUAUCUUCGGUACGGUCCGGAGAGAAGGAGGUACAUGAGGAUCACCCAUGUCCCUCUGAAA | 12.6 | 13.6 |  | 
31 | CCACAGAUAGGAUAUACUGGGUGGGAUAAAUAUUUCCUGUGACAUGAGGAUCACCCAUGUAGAAGGAUCACAAG | 38.2 | 42.4 |  | 
32 | GCGUACAUAUCAGGAUAUCAUAUAAUUGUUUAUCUCAGUGUAUACAUGAGGAUCACCCAUGUUCUUGAGAAGGGAUAUGUACGC | 8.24 | 8.68 |  | 
33 | AUAUUUGUGUAGAAGGUACGUGAUUAGUCAAAGUAAGGAUAUACUGACAUGAGGAUCACCCAUGUUUAAAUAGUUAAAUGUUCU |  |  | 10.9 | 8.01
34 | ACAUGAGGAUCACCCAUGUUCACAUAGGAUAUUGAUUAUAUUGGUUUUAGAAUAGUAAUUAACCUCAAGAAGGAUGCCAGAUCU |  |  | 13.7 | 10.1
35 | GCUAAGCGAAUCAAGAUGGAUAGAACAUGAGGAUCACCCAUGUAGGAUAUGCUACACAAAGUGUAGCAGAAGGACAAGCUUAGC | 19.9 | 33.5 |  | 
36 | UUCGAGCCAAGGCUCGCGAGUACACAGGAUAUGGAAAGUCACAUGAGGAUCACCCAUGUCCAAAACCAGAAGGGUGAGACUAAG |  |  |  | 70.4
37 | GAAUAGGCAGGAUAUACAUGAGGAUCACCCAUGUGCCGGCGAAAGGUACGUUCGAAAGGUAGAAGGGCCUAAAC | 78.6 | 288 |  | 
38 | GGGCCCGGUGUGAGGAUAUGGGCCCGGAAACGGGCCCAGAAGGCACAUGAGGAUCACCCAUGUAAGCCGGGCCC | 15.4 | 15.7 |  | 
39 | GCUGACGAUGUAGGAUAUCUCGACGAUAAGUCGAGAGAAGGACAUGAGGAUCACCCAUGUCUCAAAACGUCAGCGAGGAAACUC | 16.4 | 17.4 |  | 
40 | ACGGCUAACCCAGUUUAAAUCUCAAGAAGGGUACACUGGGCAAGGUACAUGAGGAUCACCCAUGUACAGGAUAUUGAGAUGAGA | 25.6 | 45.4 |  | 
41 | ACUUUAUUUGAGAAGGUGAAGUGGAAACAUGAGGAUCACCCAUGUAAUAGGAAGCCUAUUUUUAUCAAGGAUAUCAAAUAAAGA |  |  | 7.89 | 7.86
42 | GCGAUUUUGUAAGGAUAUACACGAGUUUCAAGUGUAGAAGGUACUUACAUGAGGAUCACCCAUGUAUACAUGGAUAAUAGUCGC |  |  | 548 | 84.2
43 | ACUUUGUUUGAGAAGGUGAAGUGGAAACAUGAGGAUCACCCAUGUAUUAGGAAGCCUGGUUUUGUCAAGGAUAUCGGGUAAAGA |  |  | 12 | 10.1
44 | AAGUCUGGACGAGGAUAUCAGUUGUAUCUAGAUUCAACAUGAGGAUCACCCAUGUUGCAAUAGGGUGAGAAGGCGUUUGGGCAA |  |  | 79.9 | 21.2
45 | CAGUUGGGCUCAGGAUAUCGGGUUUAACAUGAGGAUCACCCAUGUCGUCCGCGAAAGCGGAAUCACGAGAAGGGAGACCAGCGA |  |  | 9.12 | 6.42
46 | GCACAUGAUACAGGAUAUGUUUUGGAUUUUAUAUGCAGUUAUUUUAUUUUGACAGAAGGGUAUACAUGAGGAUCACCCAUGUGC | 76.3 | 48.1 |  | 
47 | GGUUAUUGCAAGGAUAUGCUUUUUUUUUAUAUUGCAGAAGGUGCAACAUGAGGAUCACCCAUGUUGGAGGGAUU | 30.9 | 59.5 |  | 
48 | GCUAGUAUUGCAGGAUAUUGUGAAUAAUUAUUUCAAGAAGGGCAUUACAUGAGGAUCACCCAUGUCAUCCUUUUGAAUACUAGC | 5.67 | 7.63 |  | 
